Laboratory results published in ChEMBL document CHEMBL4513216, “Probing the Open Global Health Chemical Diversity Library for Multistage-Active Starting Points for Next-Generation Antimalarials” (ACS Infect Dis, 2020).

Test: Toxicity liver stage against HepG2, at 10uM
Type: cell-based
Parameters: test concentration 10 uM, cell line HepG2-A16-CD81EGFP
Details: human, HepG2-A16-CD81EGFP cells; read-out: INHIBITION
How it was run: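 Uninfected HepG2-A16-CD81EGFP cells, 3 × 10^3 per well, 1536-well, plated on prespotted compound at 10 μM final, parasite-free screening media added to match infected plates; puromycin 10 μM positive, DMSO 0.5% negative; run in parallel with 48 h PbLuc assay at 37 °C, 5% CO2; viability by CellTiter-Glo luminescence, normalized to controls.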

Compound	cytotoxicity at 10 µM [%]
COc1ccc2c(c1)nc1n2[C@@H](CN(C2CCC2)C2CCC2)COC1	5.96
COc1ccc(CN2CCCCCC2c2cccs2)c(OC)c1 (configuration not stated)	11
O=S(=O)(NCC1(O)CCOc2ccccc21)c1ccccc1F (configuration not stated)	7.22
Cc1nccn1-c1ccc(=O)n(CCNC(=O)c2ccncc2)n1	-3.18
Cn1c(C(F)(F)F)nn(CCNC(=O)c2ccccn2)c1=O	-1.4
CC(=O)N1CC[C@@H](N2CCN(C)CC2)[C@@H]1Cc1ccccc1	9.04
CCC(C)Nc1ccc2c(c1)C1(CCOCC1)C(=O)N2c1ccccc1 (configuration not stated)	8.7
CC(C)C(=O)N1CCCC2(CCCN2Cc2cccnc2)C1 (configuration not stated)	5.22
CS(=O)(=O)N1CCCC12CCCN(C(=O)c1ccncc1)C2 (configuration not stated)	-159
CO[C@@H]1CCN(S(=O)(=O)c2cn(C)cn2)[C@H]1Cc1ccccc1	7.13
Cc1ccc(S(=O)(=O)NC2=NCN(CCc3cccs3)CN2)cc1	4.77
Fc1cccc(Cl)c1CNCc1ccccn1	-2.25
CC(C)NC(=O)COc1ccc(-c2nc(C(C)C)no2)cc1	5.67
COc1cccc(OCCNS(=O)(=O)Cc2ccccc2)c1	-15.7
CSc1ncnc(NCc2cccs2)c1C#N	-0.277
CCc1nc(NCCCn2cccn2)c2c(n1)c(C)nn2C	6.41
Cc1cc(C(=O)N2CCN(c3ncc4c(n3)CCOC4)CC2)sc1C	0.794
CC(NC(=O)C1CC1)c1cc(O)nc(-c2cccnc2)n1 (configuration not stated)	2.67
CS(=O)(=O)N1CCCC1c1ccnc2nccn12 (configuration not stated)	-2.62
NC(=O)c1cnn2c(C3CCCN(C4CCOCC4)C3)ccnc12 (configuration not stated)	4.34
O=C1NC2(CCCN(C(=O)CCn3cccn3)C2)Oc2ccccc21 (configuration not stated)	-6.19
COc1ccc(C(C)NCc2ccsc2)cc1Cn1cccn1 (configuration not stated)	7.86
CC(C)(CNC(=O)C1(c2ccccc2)CCOCC1)C(=O)O	1.25

Compound	cytotoxicity at 10 µM [%]
COc1cc(Cl)c(CN2CCC(C(N)=O)C2)cc1Cl (configuration not stated)	-2.4
Cc1ccc(OCc2cccc(C(=O)N(C)C(C)CC#N)c2)cn1 (configuration not stated)	6.36
COc1cc(C(=O)NC2COc3ccccc3C2)ccc1OCC(N)=O (configuration not stated)	-22.8
Cc1nc(NS(=O)(=O)c2ccc(F)c(Br)c2)no1	6.04
CC1(C)CN(C(=O)c2cc(F)cc3[nH]cnc23)CCS1	-7.36
CCC(C(=O)NCCc1coc(-c2ccc(C)cc2)n1)N(C)C (configuration not stated)	-1.13
O=C(OCC1CCCN(C(=O)c2ccccc2)C1)c1cscn1 (configuration not stated)	-9.92
COc1ccc(CNCC2CN(C3CC3)CCO2)cc1C (configuration not stated)	-8.01
COc1ccc(-c2nnc(CN3CCNC(=O)C3)o2)cc1	-2.27
O=C(c1cccc(NCCOc2ccc(F)cc2)c1)N1CCOCC1	7.43
CC(C)(NC(=O)CCc1ccco1)c1ccc2c(c1)OCCO2	1.44
CC(CN1CCOCC1)NC(=O)NCc1cccs1 (configuration not stated)	-15.9
N#CCSCCCN1CCN(C(=O)c2cccc(Cl)c2)CC1	-161
CC(=O)NCCNC(=O)c1ccc(C)c(-n2cccc2)c1	-2.04
CC(c1nc(C2CC2)no1)N1CCN(CC(=O)N2CCOCC2)CC1 (configuration not stated)	6.75
O=C(CN1CCOC(Cn2cccn2)C1)Nc1cccnc1 (configuration not stated)	10.7
Cc1noc(CNC(=O)N2CCN(c3nc(C)c(C)s3)CC2)n1	-19.5
Cc1cc(C)c(CNC(=O)NC2COc3ccccc3C2)c(=O)[nH]1 (configuration not stated)	-13.8
O=C(Nc1ccn(Cc2cccc3cccnc23)n1)C1COCCO1 (configuration not stated)	5.18
CCOc1ccc(N(C)S(=O)(=O)c2c[nH]c(C(C)C)n2)cc1	-4.52
CC(Cc1ccco1)NC(=O)C1=NN(c2ccccc2)C(=O)CC1 (configuration not stated)	0.537
Cc1nc2scc(C)n2c1CNc1ccc(C(=O)O)cc1	7.05
Cc1cc(F)c2c(c1)CCCN2C(=O)c1cncc(Br)c1	1.25

Compound	cytotoxicity at 10 µM [%]
CC(=O)N1CCC(Nc2cccc(OC(F)F)c2C)CC1	-15.1
CCN(CC)C(=O)c1cccc(Cn2nc(C)cc2C)c1	-5.93
CN(CC(=O)NCC(C)(C)c1ccc2c(c1)OCO2)c1cnccn1	-7.5
CCOC(=O)C1CCN(CCCc2nnnn2-c2ccccc2)CC1	0.462
Cc1ccc(CNC(=O)NCc2ccco2)s1	3.47
OC(CN1CCCc2ccc(F)cc21)Cn1cccn1 (configuration not stated)	5.95
CC(C)Oc1cccc(CC(=O)N(CC(N)=O)C2CCCC2)c1	-2.09
c1ccc2oc(NC3CCCN(Cc4noc(C5CC5)n4)C3)nc2c1 (configuration not stated)	-0.989
CCN(Cc1ccco1)C(=O)c1cc(OC)c2c(c1)OCCO2	-4.22
COc1cc(N2C[C@H](OCc3cccnc3)[C@H]3OCCC[C@H]32)ncn1	4.13
CC1(C)OC(=O)N(CCCOc2ccc(F)cc2)C1=O	0.17
CCN(CC)C(=O)Cn1cc(C(=O)NCCc2scnc2C)nn1	-4.47
O=C(Cc1ccccn1)N1CCCC(c2nccn2CC2CCC2)C1 (configuration not stated)	-2.11
CCc1cc(N(C)Cc2ccncn2)n2nccc2n1	3.61
Cc1ccc(N2CCC(C3CCN(CC(C)C)CC3)C2)nn1 (configuration not stated)	-6.81
CN(Cc1n[nH]c2c1CCCC2)c1nc2c(c(=O)[nH]1)CCNCC2	-20.1
CN(C)CCO[C@H]1C[C@@H](O)C12CCN(c1ncccc1Cl)CC2	5.37
O=C1NCCCc2[nH]c(C3CCN(C(=O)C4CC4)CC3)nc21	-3.46
CN(CCc1cn[nH]c1)Cc1nc(Cc2cccc(C(F)(F)F)c2)no1	0.361
O=C(c1ccncc1)N1CCC(Oc2cccc(C(F)(F)F)c2)CC1	14.1
O=C1CC(NCc2ccc(Cl)s2)CN1Cc1cccc(F)c1 (configuration not stated)	-0.73
COC(=O)c1cc(NC(=O)NCC2CCS(=O)(=O)C2)ccc1Cl (configuration not stated)	2.57
COCCN(C)C[C@@H]1CN(C(=O)c2cccc(Cl)c2)C[C@@H]1CO	-16.7

Compound	cytotoxicity at 10 µM [%]
Cc1nc(CN2CCCC(Cn3cc(CCO)nn3)C2)c2ccccn12 (configuration not stated)	3.28
CC(=O)N1CCCn2nc(CNc3cc(C)ncn3)cc2C1	5.19
CCc1nc(CN(C)C(=O)C2CCC(=O)N(CC3CCCCC3)C2)no1 (configuration not stated)	4.46
O=c1[nH]nc(CCCN2CCOCC2)n1Cc1cccc(F)c1	7.04
CSc1cccc(CN(C)C(=O)CN2CCN(c3ncccn3)CC2)c1	4.64
CC(C)CC(O)C1CCN(Cc2ccc(N(C)C)nc2)CC1 (configuration not stated)	1.75
COc1cc(F)c(C(=O)N2C[C@@H](CN(C)CCO)[C@@H](CO)C2)c(F)c1	-1.53
CCCOc1ccc(C(=O)N[C@@H]2CCNC[C@H]2O)cc1Cl	-10.4
Cc1noc(C)c1CN1CCC(c2nnc(Cn3cccn3)n2C)CC1	3.82
COCc1nnc(C(=O)N2CC(N3CCCCC3)C2)o1	-3.57
Cc1ccc(C)c(OCc2cc(C(=O)N(C)CC(O)CO)no2)c1 (configuration not stated)	2.55
COCC[C@]1(O)CCN(Cc2nc(C)cs2)C[C@H]1C	10.5
Cc1ccnn1CC(=O)N1CCN(C2CCc3ccccc3C2)CC1 (configuration not stated)	-131
Cc1ccc2c(c1)c(CNC(=O)C1CCCN(CC(N)=O)C1)nn2C (configuration not stated)	-17.9
CCN(Cc1ccncc1)C(=O)C(C)n1ccnc1C(C)C (configuration not stated)	2.79
COCCCN(Cc1cnc(N2CCCC2)nc1)C1CCN(C)CC1	-10.3
COCCNC(=O)c1cc(S(=O)(=O)N2CCCC2)cs1	6.15
CC(C)COc1ccccc1CN(C)C(=O)c1cc(=O)[nH]c(=O)[nH]1	2.05
Cc1nc[nH]c1CN1CCn2nc(CN3CC[C@H](F)C3)cc2C1	5.01
Cc1noc(-c2ccnc(N3CCN(C4CCOCC4)CC3)c2)n1	1.83
CCc1nc(CN2CCCN(C(=O)c3cnc(C)cn3)CC2)cs1	-4.81
Cc1ncsc1C(=O)NCCNC(=O)c1cccs1	-8.83
c1nc(N2CCCC2Cn2cncn2)c2sccc2n1 (configuration not stated)	-9.19

Compound	cytotoxicity at 10 µM [%]
Cc1ccccc1C1(C(=O)NCCN2CCCCC2C)CCOCC1 (configuration not stated)	-1.69
CN(Cc1ccccc1)CC(O)Cn1cnc2sccc2c1=O (configuration not stated)	-6.54
CNC(=O)NCc1nn(-c2ccccc2)c2c1CCC2	-10.8
COCCc1noc(CN2CCCCC2Cn2cncn2)n1 (configuration not stated)	-1.9
CCN(CC1COc2ccccc2O1)C(=O)NCCCn1cncn1 (configuration not stated)	-9.27
Cc1nc(CN2CCCC2c2c(C)nn(C)c2Cl)no1 (configuration not stated)	1.85
CCCN1C(=O)CC2(CCCNC2)C1=O (configuration not stated)	4.1
Cc1cc(C(=O)NCCN2CCN(S(C)(=O)=O)CC2)no1	-6.29
Cc1cc(C)c2[nH]c(C)c(CC(=O)N(C)CCN(C)C)c2c1	2.49
COCCN1C(=O)CCC12CCC(NCc1nccs1)CC2 (configuration not stated)	7.01
O=C(C1CC1)N1CCC[C@]2(C[C@@H](OCc3ccncc3)CO2)C1	6.46
Cn1cccc1C(=O)N1CCN(Cc2cccnc2)c2ncccc2C1	10.9
O=S(=O)(NCC1OCCc2cn(Cc3ccccn3)nc21)C1CC1 (configuration not stated)	-143
CS(=O)(=O)N1CCC2(CC1)CC(Oc1ccccn1)CO2 (configuration not stated)	-150
CNC(=O)[C@H]1C[C@H]2OCC[C@H]2N(CC2CC2)C1	4.17
Cc1nc(CN2CCO[C@H]3[C@H](OCC(=O)N(C)C)CC[C@@H]32)cs1	0.129
CC(C)N1CCOCC2(CN(Cc3nccs3)CCO2)C1 (configuration not stated)	-0.653
CN(Cc1cccnc1)C1COC2(CCN(Cc3nccs3)CC2)C1 (configuration not stated)	6.37
CN(Cc1cncnc1)[C@@H]1CN(Cc2ccco2)C[C@@H]2CCCO[C@@H]21	-1.6
CNC(=O)[C@H]1C[C@H]2OCC[C@H]2N(Cc2ccc(C)o2)C1	11.8
